Reference: ChEMBL document CHEMBL1135529, “New inhibitors of bacterial protein synthesis from a combinatorial library of macrocycles” (J Med Chem, 2002)
≈ marks a conversion by molar mass, not a printed value.

Columns and labels:
Format in all cases: functional
Escherichia coli [1] = assay: Inhibition of cell free transcription/translation by Escherichia coli s30 bacterial extract.
Summary of the method: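 Coupled transcription/translation in E. coli S30 extract with pBest Luc plasmid (0.125 μg/μL stock), S30 premix and complete amino acid mix (1 mM each, 10× stock). 35 min at 37 °C, then luciferase read by luminescence. IC50 = concentration reducing luciferase activity to 50% of control; compounds HPLC-purified before IC50 determination.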

Escherichia coli [2] = assay: In vitro minimum inhibition concentration against Escherichia coli KZM120, pump mutant.
Summary of the method: (§1)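 Broth microdilution in duplicate. Overnight culture added to compound in 2.5% DMSO in water; final inoculum about 10²–10³ CFU/well. Growth relative to no-compound control read as A595 after 20–24 h at 37 °C. MIC reported as a range: complete inhibition at the upper concentration, viable cells at the lower. Top concentration 100 μM.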

[3] = In vitro inhibition of translation in luciferase SP6 control plasmid
Summary of the method: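 Luciferase mRNA transcribed from SP6 plasmid with SP6 RNA polymerase, then translated in E. coli S30 extract for linear templates with S30 premix and complete amino acid mix (1 mM each, 10× stock). 90 min at 37 °C; functional luciferase detected by luminescence. IC50 = concentration reducing luciferase activity to 50% of control.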

Escherichia coli [4] = assay: In vitro minimum inhibition concentration against Escherichia coli K-12, wild type.; summary of the method: as §1
Escherichia coli [5] = assay: In vitro minimum inhibition concentration against Escherichia coli Ram195, pump mutant.; summary of the method: as §1
Escherichia coli [6] = assay: In vitro minimum inhibition concentration against Escherichia coli D21f2, LPS mutant; Range is from 25-50.; summary of the method: as §1
Escherichia coli [7] = assay: In vitro minimum inhibition concentration against Escherichia coli D21f2, LPS mutant; Range is from 12-25.; summary of the method: as §1
Escherichia coli [8] = assay: In vitro minimum inhibition concentration against Escherichia coli D21f2, LPS mutant; Range is from 25-50; summary of the method: as §1
Escherichia coli [9] = assay: In vitro minimum inhibition concentration against Escherichia coli KZM120, pump mutant; Range is from 50-100.; summary of the method: as §1
Escherichia coli [10] = assay: In vitro minimum inhibition concentration against Escherichia coli K-12, wild type; Range is from 50-100.; summary of the method: as §1
Escherichia coli [11] = assay: In vitro minimum inhibition concentration against Escherichia coli Ram195, pump mutant; Range is from 50-100.; summary of the method: as §1

Compound: NC(N)=NCCC[C@H]1COc2ccc(NC(=O)CNC(=O)c3ccc4nc(O)c(O)nc4c3)cc2C(=O)NC[C@@H](N)C(=O)N[C@@H](Cc2ccc(N)cc2)C(=O)N1
- IC50 (Escherichia coli [1]): 50 µM

Compound: NC(N)=NCCC[C@H]1COc2ccc(NC(=O)c3ccc4nc(O)c(O)nc4c3)cc2C(=O)NC[C@@H](N)C(=O)N[C@@H](Cc2ccc(O)cc2)C(=O)N1
- MIC (Escherichia coli [2]): > 100 µM
- IC50 [3]: 50 µM
- MIC (Escherichia coli [4]): > 100 µM
- MIC (Escherichia coli [5]): > 100 µM
- MIC (Escherichia coli [6]): 50 µM (≈ 35.7 µg/mL)
- IC50 (Escherichia coli [1]): 25 µM

Compound: NC(N)=NCCC[C@@H]1COc2ccc(NC(=O)c3ccc4nc(O)c(O)nc4c3)cc2C(=O)NC[C@H](N)C(=O)N[C@H](Cc2ccc(N)cc2)C(=O)N1
- MIC (Escherichia coli [2]): > 100 µM
- IC50 [3]: 25 µM
- MIC (Escherichia coli [7]): 25 µM (≈ 17.8 µg/mL)
- MIC (Escherichia coli [4]): > 100 µM
- MIC (Escherichia coli [5]): > 100 µM
- IC50 (Escherichia coli [1]): 17 µM

Compound: NC(N)=NCCC[C@H]1COc2ccc(NC(=O)c3ccc4nc(O)c(O)nc4c3)cc2C(=O)NC[C@@H](N)C(=O)N[C@@H](Cc2ccc(N)cc2)C(=O)N1
- MIC (Escherichia coli [2]): > 100 µM
- IC50 [3]: 13 µM
- MIC (Escherichia coli [4]): > 100 µM
- MIC (Escherichia coli [8]): 50 µM (≈ 35.7 µg/mL)
- MIC (Escherichia coli [5]): > 100 µM
- IC50 (Escherichia coli [1]): 16 µM

Compound: NC(N)=NCCC[C@H]1COc2ccc(NC(=O)CCNC(=O)c3ccc4nc(O)c(O)nc4c3)cc2C(=O)NC[C@@H](N)C(=O)N[C@@H](Cc2ccc(N)cc2)C(=O)N1
- IC50 (Escherichia coli [1]): 3 µM

Compound: NC(N)=NCCC[C@@H]1COc2ccc(NC(=O)c3ccc4nc(O)c(O)nc4c3)cc2C(=O)NC[C@H](N)C(=O)N[C@H](Cc2ccccc2)C(=O)N1
- MIC (Escherichia coli [9]): 100 µM (≈ 69.9 µg/mL)
- MIC (Escherichia coli [10]): 100 µM (≈ 69.9 µg/mL)
- MIC (Escherichia coli [6]): 50 µM (≈ 34.9 µg/mL)
- MIC (Escherichia coli [11]): 100 µM (≈ 69.9 µg/mL)
- IC50 (Escherichia coli [1]): 12 µM

Compound: Cc1nc2ccc(C(=O)Nc3ccc4c(c3)C(=O)NC[C@@H](N)C(=O)N[C@@H](Cc3ccc(N)cc3)C(=O)N[C@@H](CCCN=C(N)N)CO4)cc2nc1C
- IC50 (Escherichia coli [1]): > 100 µM

Compound: NC(N)=NCCC[C@H]1COc2ccc(NC(=O)c3ccc4nc(O)c(O)nc4c3)cc2C(=O)NC[C@@H](N)C(=O)N[C@@H](Cc2cccnc2)C(=O)N1
- IC50 (Escherichia coli [1]): 50 µM

Compound: Cn1c(=O)c(=O)n(C)c2cc(C(=O)Nc3ccc4c(c3)C(=O)NC[C@@H](N)C(=O)N[C@@H](Cc3ccc(N)cc3)C(=O)N[C@@H](CCCN=C(N)N)CO4)ccc21
- IC50 (Escherichia coli [1]): > 100 µM

Compound: NC(N)=NCCC[C@H]1COc2ccc(NS(=O)(=O)c3ccc4nc(O)c(O)nc4c3)cc2C(=O)NC[C@@H](N)C(=O)N[C@@H](Cc2ccc(N)cc2)C(=O)N1
- IC50 (Escherichia coli [1]): 62 µM

Compound: NC(N)=NCCC[C@H]1COc2ccc(NC(=O)c3cc4nc(O)c(O)nc4cc3[N+](=O)[O-])cc2C(=O)NC[C@@H](N)C(=O)N[C@@H](Cc2ccc(N)cc2)C(=O)N1
- IC50 (Escherichia coli [1]): > 100 µM

Compound: NC(N)=NCCC[C@H]1COc2ccc(NC(=O)c3ccc4ccccc4n3)cc2C(=O)NC[C@@H](N)C(=O)N[C@@H](Cc2ccc(N)cc2)C(=O)N1
- IC50 (Escherichia coli [1]): > 100 µM

Compound: CN(CC(=O)Nc1ccc2c(c1)C(=O)NC[C@@H](N)C(=O)N[C@@H](Cc1ccc(N)cc1)C(=O)N[C@@H](CCCN=C(N)N)CO2)C(=O)c1ccc2nc(O)c(O)nc2c1
- IC50 (Escherichia coli [1]): > 100 µM

Compound: NC(N)=NCCC[C@@H]1COc2ccc(NC(=O)c3ccc4nc(O)c(O)nc4c3)cc2C(=O)NC[C@H](N)C(=O)N[C@H](Cc2ccc(O)cc2)C(=O)N1
- MIC (Escherichia coli [2]): > 100 µM
- IC50 [3]: 35 µM
- MIC (Escherichia coli [7]): 25 µM (≈ 17.9 µg/mL)
- MIC (Escherichia coli [4]): > 100 µM
- MIC (Escherichia coli [5]): > 100 µM
- IC50 (Escherichia coli [1]): 15 µM

Compound: NC(N)=NCCC[C@@H]1COc2ccc(NC(=O)c3ccc4nc(O)c(O)nc4c3)cc2C(=O)NC[C@@H](N)C(=O)N[C@H](Cc2cccnc2)C(=O)N1
- IC50 (Escherichia coli [1]): 20 µM

Compound: NCCCC[C@H]1COc2ccc(NC(=O)c3ccc4nc(O)c(O)nc4c3)cc2C(=O)NC[C@@H](N)C(=O)N[C@@H](Cc2ccccc2)C(=O)N1
- MIC (Escherichia coli [2]): > 100 µM
- IC50 [3]: 50 µM
- MIC (Escherichia coli [7]): 25 µM (≈ 16.8 µg/mL)
- MIC (Escherichia coli [4]): > 100 µM
- MIC (Escherichia coli [5]): > 100 µM
- IC50 (Escherichia coli [1]): 40 µM

Compound: NC(N)=NCCC[C@H]1COc2ccc(NC(=O)CCCCCNC(=O)c3ccc4nc(O)c(O)nc4c3)cc2C(=O)NC[C@@H](N)C(=O)N[C@@H](Cc2ccc(N)cc2)C(=O)N1
- IC50 (Escherichia coli [1]): 33 µM

Compound: NC(N)=NCCC[C@H]1COc2ccc(NC(=O)CCCNC(=O)c3ccc4nc(O)c(O)nc4c3)cc2C(=O)NC[C@@H](N)C(=O)N[C@@H](Cc2ccc(N)cc2)C(=O)N1
- IC50 (Escherichia coli [1]): 75 µM

Compound: Cc1cc2nc(O)c(O)nc2cc1S(=O)(=O)Nc1ccc2c(c1)C(=O)NC[C@@H](N)C(=O)N[C@@H](Cc1ccc(N)cc1)C(=O)N[C@@H](CCCN=C(N)N)CO2
- IC50 (Escherichia coli [1]): 2 µM

Compound: NC(N)=NCCC[C@H]1COc2ccc(NC(=O)c3ccc4cccnc4c3)cc2C(=O)NC[C@@H](N)C(=O)N[C@@H](Cc2ccc(N)cc2)C(=O)N1
- IC50 (Escherichia coli [1]): > 100 µM

Compound: NC(N)=NCCC[C@H]1COc2ccc(NC(=O)c3ccc4ccccc4c3)cc2C(=O)NC[C@@H](N)C(=O)N[C@@H](Cc2ccc(N)cc2)C(=O)N1
- IC50 (Escherichia coli [1]): > 100 µM

Compound: NC[C@H]1O[C@H](O[C@H]2[C@H](O)[C@@H](O[C@H]3O[C@H](CO)[C@@H](O)[C@H](N)[C@H]3O)[C@H](N)C[C@@H]2N)[C@H](O)[C@@H](O)[C@@H]1O [KANAMYCIN]
- IC50 [3]: 0.08 µM
- IC50 (Escherichia coli [1]): 0.04 µM
